Measured values collected from several papers.
Compare with care: the assays were run in different laboratories.
CDK3 with cyclin E: Cyclin-dependent kinase 3, with cyclin E (CDK3, Homo sapiens, UniProt Q00526)
CDK3: Cyclin-dependent kinase 3 (CDK3, Homo sapiens, UniProt Q00526)

SMILES | target | assay | setting | quantity | value
CC(C)S(=O)(=O)c1ccc2nccc(Nc3ccc4sc(C5CCCC5)nc4c3)c2c1 | CDK3 with cyclin E | enzyme activity, inhibitor | 1 µM | activity vs control | 96.5%
N#Cc1ccc(NC(=O)Nc2ccccc2)cc1 | CDK3 | cell-free assay, competition with immobilised ligand | 25 µM | remaining binding | 98%
C[C@]1(O)CCCN(c2nc(Nc3ccc(S(=O)(=O)N[C@H]4CC[C@H](CN5CCN(c6ccc(C7CCC(=O)NC7=O)cc6F)CC5)CC4)cc3Cl)ncc2C(F)(F)F)C1 (some centres unmarked) | CDK3 | binding, competition with immobilised ligand | 1 µM | remaining binding | 69%
Cc1ccc(NC(=O)c2ccnc(C(F)(F)F)c2)cc1-c1cc(OCCO)nc(N2CCOCC2)c1 | CDK3 | binding, competition with immobilised ligand | 1 µM | remaining binding | 89%
COc1ccc2oc(-c3ccc4nc(N)oc4c3)c/c(=N\c3ccccc3NC(=O)CCN)c2c1 | CDK3 with cyclin E | binding | 1 µM | remaining binding | 108%
C[C@]1(O)CCCN(c2nc(Nc3ccc(S(=O)(=O)N[C@H]4CC[C@H](CN5CCN(c6ccc(C7CCC(=O)NC7=O)cc6F)CC5)CC4)cc3F)ncc2C(F)(F)F)C1 (some centres unmarked) | CDK3 | binding, competition with immobilised ligand | 1 µM | remaining binding | 74%
C=CC(=O)N1CCC([C@@H]2CCNc3c(C(N)=O)c(-c4ccc(Oc5ccccc5)cc4)nn32)CC1 | CDK3 | enzyme activity, inhibitor | 1 µM | inhibition | 8%
CCCCC(=O)Nc1ccc(-c2ccc3ncn(CCC)c(=O)c3c2)cn1 | CDK3 | binding, competition with immobilised ligand | 0.5 µM | remaining binding | 93%
C1=C/COCc2cc(ccc2OCCN2CCCC2)Nc2nccc(n2)-c2cccc(c2)COC/1 | CDK3 | cell-free assay | 0.1 µM | remaining signal | 100%
CC#CC(=O)N1CCC[C@H]1c1nc(-c2ccc(C(=O)Nc3ccccn3)cc2)c2c(N)nccn12 | CDK3 | enzyme activity, inhibitor | 1 µM | inhibition | 8%
CN1CCN(C(=O)c2ccc(NC(=O)Nc3ccc(N(C)c4ccnc(Nc5ccc(CS(C)(=O)=O)cc5)n4)cc3)cc2)CC1 | CDK3 | binding, competition with immobilised ligand | 1 µM | remaining binding | 100%
